Calls of active or inactive are those of the source. The rule behind the calls is not given here.
Experiments:
Format in all cases: cell-based
[1] = target: T1, Dihydroorotate dehydrogenase (quinone), mitochondrial (Homo sapiens, UniProt Q02127); assay: Inhibition of DHODH in human HEK293 cells transfected with ISRE-luciferase reporter gene assessed as increase in 125 IU/ml IFN-alpha stimulated IFIT2 mRNA expression at 80 uM measured after 16 hrs by RT-qPCR analysis relative to control
In short: (§1)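 ISRE-Luc HEK cells co-treated with increasing IFN-α concentrations and DMSO or compound (80 µM) for 16 h. Total RNA extracted from 2×10^5 cells with DNase step; qPCR 35 cycles. CT values normalized to RPL13A and unstimulated controls (2^-ΔΔCT), expressed as fold change versus DMSO alone. Three independent experiments; two-way ANOVA with Bonferroni.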

[2] = target: T1, Dihydroorotate dehydrogenase (quinone), mitochondrial; assay: Inhibition of DHODH in human HEK-293 cells transfected with ISRE-luciferase reporter gene assessed as increase in 150 IU/ml IFN-alpha mediated cellular response at 80 uM in presence of PF477736 CHK1 inhibitor measured after 24 hrs by luciferase reporter gene assay; conditions: HEK293
In short: (§2)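 ISRE-Luc HEK-293 cells given IFN-α (150 IU/ml) alone or with test compound (80 µM), with or without the MRE11 inhibitor mirin, ATR inhibitor AZD6738, CHK1 inhibitor PF477736 or P300/CBP inhibitor C636. Firefly luciferase read 24 h later, normalized to IFN-α alone. Means ± SD of at least three independent experiments.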

[3] = target: T1, Dihydroorotate dehydrogenase (quinone), mitochondrial; assay: Inhibition of DHODH in human HEK293 cells transfected with ISRE-luciferase reporter gene assessed as increase in 30 IU/ml IFN-alpha stimulated IFITM3 mRNA expression at 80 uM measured after 16 hrs by RT-qPCR analysis relative to control; in short: as §1
[4] = target: T1, Dihydroorotate dehydrogenase (quinone), mitochondrial; assay: Inhibition of DHODH in human HEK293 cells transfected with ISRE-luciferase reporter gene assessed as increase in 60 IU/ml IFN-alpha stimulated MX2 mRNA expression at 80 uM measured after 16 hrs by RT-qPCR analysis relative to control
In short: (§3)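 HEK-293 ISRE-Luc cells (DMEM, 10% FCS, 37°C, 5% CO2) were given increasing IFN-α doses together with DMSO or compound at 80 μM, then harvested at 16 h. RNA was extracted from 2×10^5 cells with DNase treatment. Transcripts were run by qPCR for 35 cycles and normalized to RPL13A and to unstimulated controls by 2^-ΔΔCT. Values are fold change versus DMSO; three independent experiments; two-way ANOVA with Bonferroni.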

[5] = target: T1, Dihydroorotate dehydrogenase (quinone), mitochondrial; assay: Inhibition of DHODH in human HEK293 cells transfected with ISRE-luciferase reporter gene assessed as increase in 250 IU/ml IFN-alpha stimulated IFIT2 mRNA expression at 80 uM measured after 16 hrs by RT-qPCR analysis relative to control; in short: as §1
[6] = target: T1, Dihydroorotate dehydrogenase (quinone), mitochondrial; assay: Inhibition of DHODH in human HEK-293 cells transfected with ISRE-luciferase reporter gene assessed as increase in 150 IU/ml IFN-alpha mediated cellular response at 80 uM in presence of mirin measured after 24 hrs by luciferase reporter gene assay; conditions: HEK293; in short: as §2
[7] = target: T1, Dihydroorotate dehydrogenase (quinone), mitochondrial; assay: Inhibition of DHODH in human HEK293 cells transfected with ISRE-luciferase reporter gene assessed as increase in 30 IU/ml IFN-alpha stimulated […] mRNA expression at 80 uM measured after 16 hrs by RT-qPCR analysis relative to control; in short: as §1
[8] = target: T1, Dihydroorotate dehydrogenase (quinone), mitochondrial; assay: Inhibition of DHODH in human HEK293 cells transfected with ISRE-luciferase reporter gene assessed as increase in 125 IU/ml IFN-alpha stimulated DDX58 mRNA expression at 80 uM measured after 16 hrs by RT-qPCR analysis relative to control; in short: as §1
[9] = target: T1, Dihydroorotate dehydrogenase (quinone), mitochondrial; assay: Inhibition of DHODH in human HEK293 cells transfected with ISRE-luciferase reporter gene assessed as increase in 60 IU/ml IFN-alpha stimulated […] mRNA expression at 80 uM measured after 16 hrs by RT-qPCR analysis relative to control; in short: as §1
[10] = target: T1, Dihydroorotate dehydrogenase (quinone), mitochondrial; assay: Inhibition of DHODH in human HEK293 cells transfected with ISRE-luciferase reporter gene assessed as increase in 60 IU/ml IFN-alpha stimulated ISG15 mRNA expression at 80 uM measured after 16 hrs by RT-qPCR analysis relative to control; in short: as §3
[11] = target: T1, Dihydroorotate dehydrogenase (quinone), mitochondrial; assay: Inhibition of DHODH in human HEK293 cells transfected with ISRE-luciferase reporter gene assessed as increase in 125 IU/ml IFN-alpha stimulated IFIT1 mRNA expression at 80 uM measured after 16 hrs by RT-qPCR analysis relative to control; in short: as §1
[12] = target: T1, Dihydroorotate dehydrogenase (quinone), mitochondrial; assay: Inhibition of DHODH in human HEK293 cells transfected with ISRE-luciferase reporter gene assessed as increase in 60 IU/ml IFN-alpha stimulated PKR mRNA expression at 80 uM measured after 16 hrs by RT-qPCR analysis relative to control; in short: as §3
[13] = target: T1, Dihydroorotate dehydrogenase (quinone), mitochondrial; assay: Inhibition of DHODH in human HEK-293 cells transfected with ISRE-luciferase reporter gene assessed as increase in IFN-alpha mediated cellular response at 80 uM in presence of uridine measured after 24 hrs by luciferase reporter gene assay; conditions: HEK293
In short: (§4)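 ISRE-Luc HEK-293 cells exposed to increasing IFN-α concentrations with DMSO or compound (80 µM), supplemented with uridine (125 µM) or with 3 mM orotate or DHO. Reporter luciferase read after 24 h, normalized to DMSO + IFN-α 250 IU/ml. Means ± SD of three independent experiments; two-way ANOVA.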

[14] = target: T1, Dihydroorotate dehydrogenase (quinone), mitochondrial; assay: Inhibition of DHODH in human HEK-293 cells transfected with ISRE-luciferase reporter gene assessed as increase in IFN-alpha mediated cellular response at 80 uM in presence of orotate measured after 24 hrs by luciferase reporter gene assay; conditions: HEK293; in short: as §4
[15] = target: T1, Dihydroorotate dehydrogenase (quinone), mitochondrial; assay: Inhibition of DHODH in human HEK293 cells transfected with ISRE-luciferase reporter gene assessed as increase in 250 IU/ml IFN-alpha stimulated IFIT5 mRNA expression at 80 uM measured after 16 hrs by RT-qPCR analysis relative to control; in short: as §1
[16] = target: T1, Dihydroorotate dehydrogenase (quinone), mitochondrial; assay: Inhibition of DHODH in human HEK293 cells transfected with ISRE-luciferase reporter gene assessed as increase in 125 IU/ml IFN-alpha stimulated IFITM3 mRNA expression at 80 uM measured after 16 hrs by RT-qPCR analysis relative to control; in short: as §1
[17] = target: T1, Dihydroorotate dehydrogenase (quinone), mitochondrial; assay: Inhibition of DHODH in human HEK293 cells transfected with ISRE-luciferase reporter gene assessed as increase in 30 IU/ml IFN-alpha stimulated MX2 mRNA expression at 80 uM measured after 16 hrs by RT-qPCR analysis relative to control; in short: as §1
[18] = target: T1, Dihydroorotate dehydrogenase (quinone), mitochondrial; assay: Inhibition of DHODH in human HEK293 cells transfected with ISRE-luciferase reporter gene assessed as increase in 125 IU/ml IFN-alpha stimulated PKR mRNA expression at 80 uM measured after 16 hrs by RT-qPCR analysis relative to control; in short: as §1
[19] = target: T1, Dihydroorotate dehydrogenase (quinone), mitochondrial; assay: Inhibition of DHODH in human HEK-293 cells transfected with ISRE-luciferase reporter gene assessed as increase in 150 IU/ml IFN-alpha mediated cellular response at 80 uM in presence of P300/CBP measured after 24 hrs by luciferase reporter gene assay; conditions: HEK293; in short: as §2

T1 sequence (Q02127 whole entry): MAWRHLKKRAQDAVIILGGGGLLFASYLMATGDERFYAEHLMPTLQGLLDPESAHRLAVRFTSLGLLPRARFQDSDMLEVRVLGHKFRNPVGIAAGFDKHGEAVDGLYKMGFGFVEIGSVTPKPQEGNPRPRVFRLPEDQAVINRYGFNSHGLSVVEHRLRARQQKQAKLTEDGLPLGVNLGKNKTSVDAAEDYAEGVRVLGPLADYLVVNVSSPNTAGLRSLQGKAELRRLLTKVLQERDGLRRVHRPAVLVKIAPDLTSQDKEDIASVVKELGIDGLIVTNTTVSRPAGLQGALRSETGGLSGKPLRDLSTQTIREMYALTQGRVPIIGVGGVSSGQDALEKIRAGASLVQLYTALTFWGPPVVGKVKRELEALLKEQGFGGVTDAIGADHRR

fold change (FC) [1]: 112
Activity [2]: inactive
fold change (FC) [3]: 6
fold change (FC) [4]: 13
fold change (FC) [5]: 165
Activity [6]: inactive
fold change (FC) [7]: 44
fold change (FC) [8]: 31
fold change (FC) [9]: 83
fold change (FC) [10]: 163
fold change (FC) [11]: 115
fold change (FC) [12]: 3
Activity [13]: inactive
Activity [14]: inactive
fold change (FC) [15]: 5
fold change (FC) [16]: 14
fold change (FC) [17]: 7
fold change (FC) [18]: 3
Activity [19]: inactive
Compound: O=C1OC2(CCCCC2)c2ccn(C3CC3)c(=O)c21
